Like-named read-outs stand apart in the source and are kept apart here. Ends that are not written are not given here. * marks the point of attachment. 125I = [125I]*
What was measured:
[1] = Chemical stability by analytical HPLC; format: physicochemical; settings: 1 mg/mL, 37 °C, 24 h
In short: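 For acid stability, test peptide at 1 mg/mL in diluted HCl (pH 2), held at 37 °C for up to 24 h. Purity by analytical HPLC on a C18 column: A = acetonitrile/0.1% TFA, B = water/0.1% TFA, 65-40-0% B over 0-20-20.1 min, 1 mL/min, room temperature.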

[2] = tested on: HEK293-hACE2 cells; settings: 36 h
[3] = tested on: HEK293-hACE2 cells; settings: even at a concentration of 36.27 μM; 36 h
[4] = tested on: K18-hACE2 mice; test: 125I-based SPECT/CT in vivo distribution, K18-hACE2 mice; parameters: species or system mouse
In short: (§1)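 Male mice, 4 months old, n = 5 per strain, anaesthetised with isoflurane (1.5%–2% induction, 1%–1.5% maintenance). Each got 3.28 ± 0.42 MBq of the 125I-labelled test peptide via the lateral tail vein. SPECT (35 keV, MLEM, 28 min) at 1 and 6 h post-injection, followed by CT. Manual 3D ROIs gave uptake (counts/mm3) in heart, lungs, liver and GI tract.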

[5] = tested on: C57BL/6 mice; test: 125I-based SPECT/CT in vivo distribution, wild-type mice; parameters: species or system mouse; settings: WT C57BL/6 mice, i.v., by 6 h P.I.
In short: as §1

[6] = tested on: HEK293-hACE2 cells; format: cell-based, human; settings: 2 × 10^6 cells/mL, 0.5 mL, γ-counter, mean ± SD, three repetitions
[7] = Radiochemical stability in 0.01 M PBS; format: physicochemical; settings: radio-TLC, mean ± SD
[8] = Radiochemical stability in 10% FBS; format: in vitro ADME; settings: radio-TLC, mean ± SD
[9] = tested on: wild-type C57BL/6 mice; test: 68Ga-DOTA-Omi-X PET/CT, wild-type mice; format: in vivo, mouse; settings: 3.7 MBq i.v., PET 2 h P.I.

## CC(C)C[C@H](NC(=O)[C@H](CC(C)C)NC(=O)[C@H](CCC(=O)O)NC(=O)[C@H](Cc1ccccc1)NC(=O)[C@H](CO)NC(=O)[C@H](CC(C)C)NC(=O)[C@@H](NC(=O)[C@@H](NC(=O)[C@@H](NC(=O)[C@H](CCCNC(=N)N)NC(=O)[C@H](Cc1ccc(O)cc1)NC(=O)[C@@H]1CCCN1C(=O)[C@H](CCC(N)=O)NC(=O)[C@@H](N)Cc1c[nH]cn1)C(C)C)C(C)C)C(C)C)C(=O)N[C@@H](Cc1c[nH]cn1)C(=O)O [Omi-X]
[1]; diluted HCl (pH = 2), analytical HPLC C18
  chemical stability of the peptide sequence: chemically stable
[1]; weakly acidic environment: diluted HCl (pH = 2), analytical HPLC
  chemical stability of the peptide sequence: > 95%
[2]; 54.410 μM (100 μg/mL)
  cell-division rate (CFDA SE): slightly inhibited
[2]; low-dose 0.544 μM (1 μg/mL)
  cell-division rate (CFDA SE): no significant difference
[2]; medium-dose 5.441 μM (10 μg/mL)
  cell-division rate (CFDA SE): no significant difference
[3]
  effect on cell cycle distribution: no significant effect

## ^125I-Omi-X: 125I-labeled Omi-X for SPECT imaging (HQPY(125I)RVVVLSFELLH)
[4]; i.v. tail vein, SPECT/CT 1 h P.I.
  clearance from circulation: rapidly cleared from circulation
[4]; i.v., SPECT/CT
  excretion of unbound tracer: primarily excreted through the urinary system
[4]; i.v., SPECT/CT 1 h P.I.
  organ accumulation: notably accumulated in the organs highly expressing ACE2, including the lung, heart, liver, and spleen
[5]
  uptake in RAAS-related organs: greatly reduced

## TVCGPKKSTNLVKNK [Omi-B]
[6]
  radioactive uptake rate in HEK293-hACE2 cells (ACE2-binding rate): 15.04% ± 2.98%

## CC(C)C[C@H](NC(=O)[C@H](CC(C)C)NC(=O)[C@H](CCC(=O)O)NC(=O)[C@H](Cc1ccccc1)NC(=O)[C@H](CO)NC(=O)[C@H](CC(C)C)NC(=O)[C@@H](NC(=O)[C@@H](NC(=O)[C@@H](NC(=O)[C@H](CCCNC(=N)N)NC(=O)[C@H](Cc1ccc(O)cc1)NC(=O)[C@@H]1CCCN1C(=O)[C@H](CCC(N)=O)NC(=O)[C@H](Cc1c[nH]cn1)NC(=O)CN1CCN(CC(=O)O)CCN(CC(=O)O)CCN(CC(=O)O)CC1)C(C)C)C(C)C)C(C)C)C(=O)N[C@@H](Cc1c[nH]cn1)C(=O)O [^68Ga-DOTA-Omi-X, metal not drawn]
[7]
  radiochemical stability (4 h) in 0.01 M PBS: 96.10 ± 0.75%
[8]
  radiochemical stability (4 h) in 10% FBS: 94.10 ± 1.55%
[9]
  ACE2-specific targeting: did not appear to show significant ACE2-specific targeting
